Most compounds without a hit are left out; they make up all but 2.2% or so of the library.
FGF22 binding: shifts melting point of recombinant human FGF22 | 340,000 compounds, 1.5% hits | Q9HCT0 | activity (Tm shift, normalised), % at 9.99 µM | recombinant FGF22 thermal shift, SYPRO orange fluorescence; percent of sucrose octasulfate shift, DMSO zero;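 active = mean Tm shift, scaled 0 neutral to 100 positive control, at about 1.3% or above, every replicate too, limit read from the data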
Target sequence (Q9HCT0 whole entry, looked up): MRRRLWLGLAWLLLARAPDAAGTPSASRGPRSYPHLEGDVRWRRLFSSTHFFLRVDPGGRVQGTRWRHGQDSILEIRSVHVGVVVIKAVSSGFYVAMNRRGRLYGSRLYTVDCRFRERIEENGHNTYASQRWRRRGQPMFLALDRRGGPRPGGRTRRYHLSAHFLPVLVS
dFosB activator: enhances mouse delta FosB homodimer DNA binding | P13346 | purified delta FosB, TAMRA-CDK5 oligo fluorescence polarization; percent of positive-control signal above neutral wells | activation, % at 25 µM | 340,000 compounds, 0.99% hits | AID 493131;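 active = mean activation above about 17%, with every replicate also reaching it, limit read from the data, passing the limit was not always enough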
CFTR F508del cor: CFTR F508del correction in bronchial cells | CFBE cells, YFP halide quenching; stimulated with forskolin plus potentiator P3; % fluorescence drop versus neutral controls | activity (quench increase), % at 7.58 µM | 350,000 compounds, 0.36% hits | AID 720511;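 active = mean added fluorescence quench of at least 8% versus neutral control, with both replicates also reaching 8%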;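 also: cells transiently co-express mutant CFTR-F508del with the halide-sensitive YFP; corrector assay measuring rescue of mutant channel to the surface after 24 h compound exposure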
S100A4 inh HTS: S100A4-myosin IIA interaction inhibition; inhibition, % at 10.7 µM; AID 652163; S100A4/TAMRA-MyoIIA peptide fluorescence polarization; P26447; 360,000 compounds, 0.14% hits;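 active = mean inhibition of at least 70% across replicates, with every replicate also reaching that level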
Target sequence (P26447 whole entry, looked up): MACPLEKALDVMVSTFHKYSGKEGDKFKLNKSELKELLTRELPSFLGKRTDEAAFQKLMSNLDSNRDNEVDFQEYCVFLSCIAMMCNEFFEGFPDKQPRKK
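Material: S100A4 monomer protein | Medium: HEPES pH 7.2 with CaCl2, KCl, NaCl, DTT, Triton | Reagent: Labelled myosin peptide probe, 5 nM | Doses: One dose per compound | Times: 5 min incubation before reading | Benchmarks: Neutral control DMSO, positive control TFP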
* hit, by the source's call; x = no result given.

SMILES	FGF22 binding	dFosB activator	CFTR F508del cor	S100A4 inh HTS
CC(C)(C)OC(=O)NCc1ccc(CNC(=O)c2[nH]cnc2C(=O)Nc2ccccc2F)cc1	43*	x	3	-2
CN(C)c1ccc(C(=O)OCC(=O)Nc2ccc(S(N)(=O)=O)cc2)cc1	x	82*	x	-5
O=C(O)C[C@H]1C[C@@H]2c3cc(NC(=O)C4CCOCC4)ccc3O[C@@H]2[C@@H](CO)O1	0	x	-1	x
O=C(CSC1=NS(=O)(=O)c2cc(F)ccc2N1)Nc1ccc(F)cc1	1.7*	-6	-1	-2
COC(C(=O)NCc1ccc(C)cc1)c1ccccc1 (configuration not stated)	43*	-7	-1	3
Cc1ccc(C2=NCCn3c2c2ccc(C(F)(F)F)cc2[n+]3[O-])cc1	43*	-4	1	-1
Fc1ccc(/C=N/NC(=S)Nc2ccc(Cl)cc2Cl)cc1	0	12	10*	6
CC1CCN(C(=O)COC(=O)CCC(=O)c2ccc(F)cc2)CC1	43*	x	-4	4
CCOc1ccc(Cl)cc1C1=CC(=O)C[C@H](c2ccc(OC)cc2)C1	0	1	9.1*	-2
COc1ccc(S(=O)(=O)Nc2ccc3c(c2)C(=O)N([C@@H](C)CO)C[C@@H](C)[C@H](CN(C)C(=O)Nc2ccc(F)cc2)OCCCC[C@@H](C)O3)cc1	18*	x	-1	-19
COc1ccc2c3c(n(C)c2c1)[C@H](CO)N(C(=O)Cc1ccccc1)CC31CN(C(C)=O)C1	0	x	-1	1
COc1ccccc1NC(=O)CSc1ccc(-c2ccccn2)nn1	0	-6	8.1*	-1
C[C@H](CO)N1C[C@H](C)[C@@H](CN(C)Cc2ccc(C(F)(F)F)cc2)Oc2c(NC(=O)C3CCOCC3)cccc2C1=O	0	x	0	4
C[C@@H]1CN([C@H](C)CO)C(=O)c2cc(C3=CCCCC3)cnc2O[C@H]1CN(C)C(=O)Cc1cccnc1	0	x	0	4
COc1ccc(NC(=O)N(C)C[C@@H]2OCCCC[C@@H](C)Oc3ccc(NC(=O)c4ccccc4)cc3C(=O)N([C@H](C)CO)C[C@H]2C)cc1	0	x	2	13
COc1cccc(/C=N/NC(=O)c2cc3c(OC)c(OC)ccc3[nH]2)c1OC	1	-11	6	5
COc1ccc(S(=O)(=O)N(C)C[C@H]2OCCCC[C@H](C)Oc3ccc(NC(=O)Nc4cccc5ccccc45)cc3C(=O)N([C@@H](C)CO)C[C@@H]2C)cc1	1	x	-1	-6
CCCC#Cc1cnc2c(c1)C(=O)N([C@@H](C)CO)C[C@H](C)[C@H](CN(C)S(C)(=O)=O)O2	0	x	1	-1
Cc1ccc(CSc2nnc(-c3ccncc3)o2)c(C)c1	43*	-7	x	2
CO[C@H]1CN(C)C(=O)c2cc(NC(=O)c3ccc(F)cc3)ccc2OC[C@@H](C)N(C(=O)c2ccc(F)cc2)C[C@@H]1C	0	x	-2	-1
COc1ccc(CC(=O)NNC(=O)c2ccc(Br)s2)cc1OC	43*	-2	0	-13
CN(C)C(=O)C[C@@H]1C[C@H]2c3cc(NC(=O)Nc4ccccc4)ccc3O[C@H]2[C@@H](CO)O1	0	x	1	x
COc1cc(C(=O)OCCCc2cc3ccccc3c(=O)o2)cc(OC)c1OC	0	2	5	0
COC(=O)c1ccc(C(=O)Nc2ccc3nc(-c4ccncc4)[nH]c3c2)cc1	0	44*	-5	-3
COc1ccc(NC(=O)N(C)C[C@H]2Oc3cc(-c4cccc(C(=O)N(C)C)c4)ccc3S(=O)(=O)N([C@H](C)CO)C[C@H]2C)cc1	0	x	1	5
SMILES	FGF22 binding	dFosB activator	CFTR F508del cor	S100A4 inh HTS
O=C(COC(=O)/C=C/c1ccc(F)cc1)NCc1ccco1	43*	-5	0	-5
Cc1ccc(-c2cnc3c(c2)C(=O)N([C@H](C)CO)C[C@@H](C)[C@@H](CN(C)S(C)(=O)=O)O3)cc1	0	x	6	-15
Cc1ccc(NC(=O)CSc2ncc(S(=O)(=O)c3ccccc3)c(=O)[nH]2)cc1C	x	-4	x	x
Nc1nc(Nc2ccccc2)nc(NCc2ccccc2)c1[N+](=O)[O-]	0	34*	-2	-5
CCOC(=O)C1(Cc2ccccc2C)CCCN(C(=O)c2cc(CC)nn2C)C1 (configuration not stated)	43*	-2	6	0
COc1ccc(S(=O)(=O)N(C)C[C@@H]2OCCCC[C@H](C)Oc3ccc(NC(=O)NC4CCCCC4)cc3C(=O)N([C@@H](C)CO)C[C@H]2C)cc1	-1	x	-3	-2
Cc1cc(NC(=O)c2ccccc2F)nc2c1c(=O)oc1ccccc12	44*	-9	-1	3
Cc1ccc(S(=O)(=O)N(C)C[C@H]2Oc3ccc(NC(=O)Nc4ccccc4)cc3C(=O)N([C@@H](C)CO)C[C@H]2C)cc1	0	x	0	102*
Cc1ccc([N+](=O)[O-])c(NC(=O)COC(=O)C2CC3CCCC(C2)C3=O)c1C (configuration not stated)	0	-4	-2	-4
O=C(Nc1ccc(N2CCCC2)cc1)c1ccccc1[N+](=O)[O-]	0	25*	2	-10
O=C(NNC(=O)c1ccccc1[N+](=O)[O-])Nc1ccc(Cl)cc1	0	2	0	-3
CCCCCCN1C[C@@H](O)[C@H](n2cc(C3CC3)nn2)C[C@@H]1c1ccc(C)cc1	0	x	1	0
C[C@@H]1CN([C@@H](C)CO)C(=O)c2c(c3ccccc3n2C)-c2ccccc2CO[C@H]1CN(C)Cc1cccc2c1OCCCO2	0	x	1	-1
C[C@H](CO)N1C[C@H](C)[C@@H](CN(C)C(=O)NC2CCCCC2)Oc2ccc(NC(=O)Cn3cnnn3)cc2CC1=O	0	x	-4	4
Cc1ccc(-n2nnnc2SCC(=O)NC(C(=O)O)(c2ccccc2)c2ccccc2)cc1C	0	-5	13*	2
CCNc1sc(S(C)(=O)=O)nc1S(=O)(=O)c1ccc(Cl)cc1	43*	-1	5	4
O=C(O)COc1ccccc1/C=N/NC(=O)c1cccc(S(=O)(=O)Nc2cccc(Cl)c2)c1	43*	-2	2	2
C[C@H]1Cn2cnc(C(=O)Nc3ccc(CNC(=O)OC(C)(C)C)cc3)c2C(=O)N1	1	x	4	-1
CN1CCN(c2ccc(CNC(=O)C3Cc4c(-c5ccc(Cl)cc5)ccnc4O3)cc2)CC1 (configuration not stated)	43*	x	0	-2
COc1ccc(OC)c2[nH]c(C(=O)N/N=C/c3ccccc3O)cc12	1	12	14*	-4
O=C(N/N=C/c1c[nH]c2ccccc12)c1ccc([N+](=O)[O-])cc1Cl	x	3	x	x
O=C(c1nnsc1S(=O)(=O)c1ccc(Cl)cc1)N1CCOCC1	1	-3	-12	-2
Cc1cc(C)n2c(SCC(O)=C(C#N)c3nc4ccccc4[nH]3)nnc2n1	0	1	2	2
CCCCCCCCSc1nnc2[nH]c(=O)cc(N)n12	43*	-3	0	0
O=C(NCCc1c[nH]c2ccccc12)c1cc2sccc2n1Cc1ccccc1	x	-8	x	x
CCc1nnc(NS(=O)(=O)c2ccc(NC(=O)/C=C/c3ccccc3Cl)cc2)s1	1.8*	-26	3	1
CC(C)CC#Cc1ccc2c(c1)O[C@@H](CN(C)C(=O)Nc1ccccc1)[C@@H](C)CN([C@H](C)CO)S2(=O)=O	0	x	3	117*
C[C@@H]1CN([C@H](C)CO)S(=O)(=O)c2ccc(-c3ccccc3)cc2O[C@H]1CN(C)Cc1ccccn1	0	x	16*	10
CCCN(C)C[C@H]1OCCCC[C@@H](C)Oc2ccc(NC(=O)Nc3ccc(OC)cc3)cc2C(=O)N([C@@H](C)CO)C[C@H]1C	-1	x	0	2
